Series [1] in a line: melting temperature; fluorescence melt of hairpins on a sequencing array, two-state fit, raised by 9.35 °C to match UV melts. Conditions: sodium 0.088 M. The essentials: (§1)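 Folding enthalpy and melting temperature come from bootstrapped two-state fits to Cy3 fluorescence of library hairpins carrying annealed Cy3 and quencher oligos on a sequenced MiSeq flow cell. Imaging was done in 50 mM Na-HEPES pH 8.0, 25 mM NaCl, stepping by 2.5 °C up to 60 °C, and signals were normalised to pre-quench Cy3 and to control constructs. Results of four replicates were combined by inverse variance, and fitted temperatures were raised by 9.35 °C to match UV melts.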

A short description of series [2]: folding enthalpy; higher = less favourable; fluorescence melt of hairpins on a sequencing array, two-state fit. Conditions: sodium 0.088 M. The essentials:
as §1

With GATCGGACCGCCGATC ((((((....)))))), the Tm in series [1] worked out at 54.6 °C. In addition, the folding enthalpy in series [2] is -39.9 kcal/mol.
The corresponding values for GATCGGACGGCCGATC ((((((....)))))) are 59.3 °C and -45.5 kcal/mol.
The corresponding values for GATCGGAGACCGATC ((((((...)))))) are 56.7 °C and -30.9 kcal/mol.
In the case of GATCGGAGGGCCGATC ((((((....)))))), the Tm in series [1] was determined as 55.1 °C. For the same sequence, the folding enthalpy in series [2] was -37.3 kcal/mol.
The matching figures for GATCGGAGTCCCGATC ((((((....)))))): 55.3 °C and -33.8 kcal/mol.
The matching figures for GATCGGAGTCCGATC ((((((...)))))): 54 °C and -38.6 kcal/mol.
GATCGGATCACCGATC ((((((....)))))): the Tm in series [1] was 57.5 °C. Also, the folding enthalpy in series [2] is -34 kcal/mol.
For the sequence GATCGGCAAGCCGATC ((((((....)))))), the Tm in series [1] stood at 67 °C. Besides, the folding enthalpy in series [2] is -30.5 kcal/mol.
As for GATCGGCACACCGATC ((((((....)))))), the Tm in series [1] is 59 °C. In addition, the folding enthalpy in series [2] is -39.6 kcal/mol.
The matching figures for GATCGGCACCCCGATC ((((((....)))))): 56.6 °C and -31.8 kcal/mol.
The corresponding values for GATCGGCACGCCGATC ((((((....)))))) are 67.8 °C and -31.6 kcal/mol.
As to GATCGGCATGCCGATC ((((((....)))))), in series [1], the Tm stood at 67.4 °C. In series [2], the folding enthalpy is -44.7 kcal/mol.
The corresponding values for GATCGGCATTCCGATC ((((((....)))))) are 57 °C and -37.6 kcal/mol.
The corresponding values for GATCGGCCCACCGATC ((((((....)))))) are 58.2 °C and -41.5 kcal/mol.
The corresponding values for GATCGGCCGCCCGATC ((((((....)))))) are 60.5 °C and -40.4 kcal/mol.
Take GATCGGCCTCCCGATC ((((((....)))))): in series [1], the Tm was 55.8 °C. The folding enthalpy in series [2] was -35 kcal/mol.
Take GATCGGCGAAAGCCAATC (((.(((....))).))): in series [1], the Tm was found to be 43.7 °C. The folding enthalpy in series [2] is -17.1 kcal/mol.
The matching figures for GATCGGCGACCCGATC ((((((....)))))): 55.6 °C and -34.2 kcal/mol.
The corresponding values for GATCGGCGACCGATC ((((((...)))))) are 56.4 °C and -34.2 kcal/mol.
As to GATCGGCGGCCCGATC ((((((....)))))), the Tm in series [1] turned out to be 55.5 °C. Also, the folding enthalpy in series [2] was -35.4 kcal/mol.
The corresponding values for GATCGGCGGCCGATC ((((((...)))))) are 58.1 °C and -49.3 kcal/mol.
Turning to GATCGGCGGGCCGATC ((((((....)))))), in series [1], the Tm turned out to be 66.9 °C. In addition, the folding enthalpy in series [2] was -38.9 kcal/mol.
The corresponding values for GATCGGCGTACCGATC ((((((....)))))) are 59.5 °C and -38.2 kcal/mol.
The corresponding values for GATCGGCGTCCCGATC ((((((....)))))) are 55.4 °C and -40.3 kcal/mol.
As for GATCGGGAACCCGATC ((((((....)))))), in series [1], the Tm worked out at 63.7 °C. Moreover, the folding enthalpy in series [2] is -42.4 kcal/mol.
The matching figures for GATCGGGACGCCGATC ((((((....)))))): 59.5 °C and -36.6 kcal/mol.
The corresponding values for GATCGGGCAACCGATC ((((((....)))))) are 65.4 °C and -34.4 kcal/mol.
The matching figures for GATCGGGCAGCCGATC ((((((....)))))): 59.3 °C and -40.3 kcal/mol.
Take GATCGGGCCACCGATC ((((((....)))))): the Tm in series [1] turned out to be 67.5 °C. The folding enthalpy in series [2] is -39.5 kcal/mol.
As to GATCGGGCTCCGATC ((((((...)))))), the Tm in series [1] amounted to 58.3 °C. For the same sequence, in series [2], the folding enthalpy is -35.8 kcal/mol.
The corresponding values for GATCGGGGAAACCTGATC ((((.((....)).)))) are 49.2 °C and -43.8 kcal/mol.
The corresponding values for GATCGGGGCACCGATC ((((((....)))))) are 65.9 °C and -34.9 kcal/mol.
The matching figures for GATCGGGGCCCCGATC ((((((....)))))): 68.6 °C and -55 kcal/mol.
For GATCGGGGCGCCGATC ((((((....)))))), the Tm in series [1] is 58.4 °C. In series [2], the folding enthalpy is -39 kcal/mol.
The matching figures for GATCGGGGCTCCGATC ((((((....)))))): 59.4 °C and -34.5 kcal/mol.
Consider GATCGGGGTCCCGATC ((((((....)))))), for which the Tm in series [1] was determined as 61 °C. In addition, the folding enthalpy in series [2] was -39.5 kcal/mol.
The corresponding values for GATCGGGTCCCCGATC ((((((....)))))) are 61.3 °C and -40.4 kcal/mol.
The matching figures for GATCGGGTTACCGATC ((((((....)))))): 67.3 °C and -35.8 kcal/mol.
The corresponding values for GATCGGTAAACCGATC ((((((....)))))) are 56.2 °C and -40.7 kcal/mol.
Consider GATCGGTAGACCGATC ((((((....)))))), for which the Tm in series [1] is 57 °C. Further, the folding enthalpy in series [2] was -41.1 kcal/mol.
The corresponding values for GATCGGTCTCCCGATC ((((((....)))))) are 56.1 °C and -41 kcal/mol.
The corresponding values for GATCGGTGCGCCGATC ((((((....)))))) are 66.9 °C and -36.9 kcal/mol.
As to GATCGGTGGCCCGATC ((((((....)))))), the Tm in series [1] was determined as 57.1 °C. Besides, the folding enthalpy in series [2] was -37.6 kcal/mol.
The matching figures for GATCGGTGTACCGATC ((((((....)))))): 65.8 °C and -36.3 kcal/mol.
The corresponding values for GATCGGTGTGCCGATC ((((((....)))))) are 64.8 °C and -33.2 kcal/mol.
The corresponding values for GATCGGTTCCCGATC ((((((...)))))) are 59.3 °C and -39.3 kcal/mol.
Regarding GATCGGTTCGCCGATC ((((((....)))))), the Tm in series [1] is 61.4 °C. Also, in series [2], the folding enthalpy is -45 kcal/mol.
For the sequence GATCGGTTGCCGATC ((((((...)))))), the Tm in series [1] is 59.1 °C. Besides, the folding enthalpy in series [2] is -28.6 kcal/mol.
Turning to GATCGGTTTCCGATC ((((((...)))))), the Tm in series [1] is 59 °C. Besides, the folding enthalpy in series [2] is -34.7 kcal/mol.
Take GATCGTAAAGACGATC ((((((....)))))): in series [1], the Tm is 51.1 °C. The folding enthalpy in series [2] is -31.4 kcal/mol.
As for GATCGTAACAACGATC ((((((....)))))), the Tm in series [1] is 55 °C. Besides, the folding enthalpy in series [2] is -35.4 kcal/mol.
The corresponding values for GATCGTAACCACGATC ((((((....)))))) are 54.8 °C and -35.8 kcal/mol.
On to GATCGTAAGAACGATC ((((((....)))))), for which the Tm in series [1] amounted to 50.5 °C. Also, the folding enthalpy in series [2] is -35.1 kcal/mol.
The matching figures for GATCGTAAGACGATC ((((((...)))))): 54.2 °C and -42.3 kcal/mol.
Take GATCGTAATACGATC ((((((...)))))): in series [1], the Tm was 53.5 °C. Moreover, the folding enthalpy in series [2] was -41.5 kcal/mol.
On to GATCGTACATACGATC ((((((....)))))), for which, in series [1], the Tm is 54.9 °C. In addition, in series [2], the folding enthalpy was -41.2 kcal/mol.
The matching figures for GATCGTACCAACGATC ((((((....)))))): 55.5 °C and -36.7 kcal/mol.
